Measurements from ChEMBL document CHEMBL1133253, “Improved antibacterial activities of coumarin antibiotics bearing 5',5'-dialkylnoviose: biological activity of RU79115” (Bioorg Med Chem Lett, 2000).
Converted amounts (≈) assume the structure as drawn.

Tests used:
Enterococcus [1] = assay: In vitro anti-enterococcal activity against enterococci species resistant to vancomycin [65]* expressed as geometric mean; type: functional
[2] = Minimum inhibitory concentration evaluated against pneumococci resistant to penicillin [29]*; type: functional
Mus musculus [3] = assay: Protective dose of subcutaneously administered compound against intraperitoneally-induced septicaemia model (vancomycin resistant Enterococci faecium D3AP9 strain ) in murine; type: functional; details: sc, read-out: PD50
How it was run: (§1)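 Murine septicaemia was induced by intraperitoneal infection, and the compound was given subcutaneously. PD50 was derived by probit analysis.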

Staphylococcus sp. [4] = assay: Minimum inhibitory concentration evaluated against Staphylococcus species resistant to ofloxacin [59]*; type: functional
How it was run: (§2)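 Two-fold agar dilution MIC, in µg/mL, against Staphylococcus panels grouped by resistance phenotype (oxacillin and/or ofloxacin resistant). Per-panel values are reported as the geometric mean and MIC90 across strains; the strain count per panel is given in brackets.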

Mus musculus [5] = assay: Minimum inhibitory concentration of the subcutaneously administered compound evaluated against vancomycin resistant Enterococci faecium D3HM3 strain in mice (po); type: functional
Mus musculus [6] = assay: Minimum inhibitory concentration of the subcutaneously administered compound evaluated against vancomycin resistant Enterococci faecium D3HT12 strain in mice (po); type: functional
Enterococcus [7] = assay: In vitro anti-enterococcal activity against enterococci species susceptible to vancomycin [26]* expressed as geometric mean; type: functional
Mus musculus [8] = assay: Minimum inhibitory concentration of the subcutaneously administered compound evaluated against Staphylococcus aureus GR56 strain resistant to oxacillin in mice (sc)
Mus musculus [9] = assay: Protective dose of subcutaneously administered compound against intraperitoneally-induced septicaemia model (vancomycin resistant Enterococci faecium D3HM3 strain ) in murine; type: functional; details: sc, read-out: PD50; how it was run: as §1
Streptococcus sp. [10] = assay: Minimum inhibitory concentration evaluated against Streptococci species (viridans) [25]*; type: functional
Enterococcus [11] = assay: In vitro anti-enterococcal activity against enterococci species resistant to vancomycin and teicoplanin [17]* expressed as geometric mean; type: functional
Staphylococcus sp. [12] = assay: Minimum inhibitory concentration evaluated against Staphylococcus species resistant to oxacillin [66]*; type: functional; how it was run: as §2
Enterococcus [13] = assay: Minimum inhibitory concentration evaluated against enterococci species susceptible to vancomycin [26]*; type: functional
Mus musculus [14] = assay: Protective dose of subcutaneously administered compound against intraperitoneally-induced septicaemia model (Enterococci faecalis D2HT6 strain) in murine; type: functional; details: sc, read-out: PD50; how it was run: as §1
Enterococcus [15] = assay: Minimum inhibitory concentration evaluated against enterococci species resistant to vancomycin and teicoplanin [17]*; type: functional
Streptococcus sp. [16] = assay: Minimum inhibitory concentration evaluated against Streptococci species [38]*; type: functional
Mus musculus [17] = assay: Minimum inhibitory concentration of the subcutaneously administered compound evaluated against Staphylococcus aureus HT-18 strain in mice (SC); type: functional
Enterococcus [18] = assay: Minimum inhibitory concentration evaluated against enterococci species resistant to vancomycin [65]*; type: functional
Mus musculus [19] = assay: Minimum inhibitory concentration of the subcutaneously administered compound evaluated against […] B1HT3 strain in mice (po); type: functional
Mus musculus [20] = assay: Protective dose of subcutaneously administered compound against intraperitoneally-induced septicaemia model (vancomycin resistant Enterococci faecium D3HT12 strain ) in murine; type: functional; details: sc, read-out: PD50; how it was run: as §1
Streptococcus sp. [21] = assay: In vitro anti-streptococcal activity against Streptococci species (viridans) [25]* expressed as geometric mean; type: functional
Staphylococcus sp. [22] = assay: Minimum inhibitory concentration evaluated against Staphylococcus species [91]*; type: functional; how it was run: as §2
Mus musculus [23] = assay: Minimum inhibitory concentration of the subcutaneously administered compound evaluated against Enterococci faecalis D2HT6 strain in mice; type: functional
Mus musculus [24] = assay: Protective dose of subcutaneously administered compound against intraperitoneally-induced septicaemia model ([…] B1HT3 strain) in murine; type: functional; details: sc, read-out: PD50; how it was run: as §1
Mus musculus [25] = assay: Minimum inhibitory concentration of the subcutaneously administered compound evaluated against Streptococcus pyogenes A1UC1 strain in mice (po); type: functional
Mus musculus [26] = assay: Minimum inhibitory concentration of the subcutaneously administered compound evaluated against vancomycin resistant Enterococci faecium D3AP9 strain in mice (po); type: functional
Streptococcus sp. [27] = assay: In vitro anti-streptococcal activity against Streptococci species [38]* expressed as geometric mean; type: functional
Staphylococcus sp. [28] = assay: Minimum inhibitory concentration evaluated against Staphylococcus species resistant to oxacillin and ofloxacin [47]*; type: functional; how it was run: as §2
pneumococci = assay: In vitro anti-streptococcal activity against pneumococci resistant to penicillin [29]* expressed as geometric mean; type: functional
Mus musculus [29] = assay: Minimum inhibitory concentration of the subcutaneously administered compound evaluated against Enterococci faecium D3HT7 strain in mice (po); type: functional
Mus musculus [30] = assay: Protective dose of subcutaneously administered compound against intraperitoneally-induced septicaemia model (Enterococci faecium D3HT7 strain ) in murine; type: functional; details: sc, read-out: PD50; how it was run: as §1
Mus musculus [31] = assay: Protective dose of subcutaneously administered compound against intraperitoneally-induced septicaemia model (vancomycin resistant Enterococci faecium D3HM4 strain ) in murine; type: functional; details: sc, read-out: PD50; how it was run: as §1
Mus musculus [32] = assay: Protective dose of subcutaneously administered compound against intraperitoneally-induced septicaemia model (Staphylococcus aureus HT18) in murine; type: functional; details: sc, read-out: PD50; how it was run: as §1
Mus musculus [33] = assay: Protective dose of subcutaneously administered compound against intraperitoneally-induced septicaemia model (Streptococcus pyogenes A1UC1 strain) in murine; type: functional; details: sc, read-out: PD50; how it was run: as §1
Mus musculus [34] = assay: Minimum inhibitory concentration of the subcutaneously administered compound evaluated against vancomycin resistant Enterococci faecium D3HM4 strain in mice (po); type: functional
Mus musculus [35] = assay: Protective dose of subcutaneously administered compound against intraperitoneally-induced septicaemia model (Staphylococcus aureus GR56 strain resistant to oxacillin) in murine; type: functional; details: sc, read-out: PD50; how it was run: as §1
Mus musculus [36] = assay: Minimum inhibitory concentration of the subcutaneously administered compound evaluated against […] B1HT3 strain in mice; type: functional
Mus musculus [37] = assay: Protective dose of subcutaneously administered compound against intraperitoneally-induced septicaemia model ([…] A1UC1 strain) in murine; type: functional; details: sc, read-out: PD50; how it was run: as §1
Mus musculus [38] = assay: Minimum inhibitory concentration of the subcutaneously administered compound evaluated against Staphylococcus aureus HT-18 strain in mice; type: functional
Mus musculus [39] = assay: Minimum inhibitory concentration of the subcutaneously administered compound evaluated against Enterococci faecium D3HT7 strain in mice; type: functional
Staphylococcus sp. [40] = assay: In vitro anti-staphylococcal activity against Staphylococcus species resistant to oxacillin [66]* expressed as geometric mean; type: functional; how it was run: as §2
Mus musculus [41] = assay: Minimum inhibitory concentration of the subcutaneously administered compound evaluated against vancomycin resistant Enterococci faecium D3AP9 strain in mice; type: functional
Staphylococcus sp. [42] = assay: In vitro anti-staphylococcal activity against Staphylococcus species resistant to ofloxacin [59]* expressed as geometric mean; type: functional; how it was run: as §2
Mus musculus [43] = assay: Minimum inhibitory concentration of the subcutaneously administered compound evaluated against vancomycin resistant Enterococci faecium D3HT12 strain in mice; type: functional
Mus musculus [44] = assay: Minimum inhibitory concentration of the subcutaneously administered compound evaluated against […] A1UC1 strain in mice; type: functional
Staphylococcus sp. [45] = assay: In vitro anti-staphylococcal activity against Staphylococcus species resistant to oxacillin and ofloxacin[47]* expressed as geometric mean; type: functional; how it was run: as §2
Staphylococcus sp. [46] = assay: In vitro anti-staphylococcal activity against Staphylococcus species [91]* expressed as geometric mean; type: functional
How it was run: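 Two-fold agar-dilution MICs (µg/mL) were run on a panel of staphylococcal isolates and summarised as the geometric mean across strains.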

Mus musculus [47] = assay: Minimum inhibitory concentration of the subcutaneously administered compound evaluated against Staphylococcus aureus GR56 strain resistant to oxacillin in mice; type: functional
Mus musculus [48] = assay: Minimum inhibitory concentration of the subcutaneously administered compound evaluated against vancomycin resistant Enterococci faecium D3HM4 strain in mice; type: functional

Compound | GM (Enterococcus [1]) | MIC90 [2] | ED50 (Mus musculus [3]) | MIC90 (Staphylococcus sp. [4]) | GM (Enterococcus [7]) | ED50 (Mus musculus [9]) | MIC90 (Streptococcus sp. [10]) | GM (Enterococcus [11]) | MIC90 (Staphylococcus sp. [12]) | MIC90 (Enterococcus [13]) | ED50 (Mus musculus [14]) | MIC90 (Enterococcus [15]) | MIC90 (Streptococcus sp. [16]) | MIC90 (Enterococcus [18]) | ED50 (Mus musculus [20]) | GM (Streptococcus sp. [21]) | MIC90 (Staphylococcus sp. [22]) | MIC (Mus musculus [23]) | ED50 (Mus musculus [24]) | GM (Streptococcus sp. [27]) | further results
CN[C@H](CC(C)C)C(=O)N[C@H]1C(=O)N[C@@H](CC(N)=O)C(=O)N[C@H]2C(=O)N[C@H]3C(=O)N[C@H](C(=O)N[C@H](C(=O)O)c4cc(O)cc(O)c4-c4cc3ccc4O)[C@H](O)c3ccc(c(Cl)c3)Oc3cc2cc(c3O[C@@H]2O[C@H](CO)[C@@H](O)[C@H](O)[C@H]2O[C@H]2C[C@](C)(N)[C@H](O)[C@H](C)O2)Oc2ccc(cc2Cl)[C@H]1O [VANCOMYCIN] | 23.7 | 0.3 µg/mL (≈ 0.207 µM) | > 50 mg/kg | 2.5 µg/mL (≈ 1.73 µM) | 0.75 | > 50 mg/kg | 0.6 µg/mL (≈ 0.414 µM) | 36.9 | 2.5 µg/mL (≈ 1.73 µM) | 0.6 µg/mL (≈ 0.414 µM) | 16.7 mg/kg | > 20 µg/mL | 0.6 µg/mL (≈ 0.414 µM) | > 20 µg/mL | > 50 mg/kg | 0.4 | 2.5 µg/mL (≈ 1.73 µM) | 2.5 µg/mL (≈ 1.73 µM) | 17.2 mg/kg | 0.35 | MIC (Mus musculus [5]): > 40 µg/mL; MIC (Mus musculus [6]): > 40 µg/mL; MIC (Mus musculus [8]): 1.2 µg/mL (≈ 0.828 µM); MIC (Mus musculus [17]): 1.2 µg/mL (≈ 0.828 µM); MIC (Mus musculus [19]): 0.3 µg/mL (≈ 0.207 µM); MIC (Mus musculus [25]): 0.6 µg/mL (≈ 0.414 µM); MIC (Mus musculus [26]): > 40 µg/mL; MIC90 (Staphylococcus sp. [28]): 2.5 µg/mL (≈ 1.73 µM); GM (pneumococci): 0.24; MIC (Mus musculus [29]): 2.5 µg/mL (≈ 1.73 µM); ED50 (Mus musculus [30]): 8.7 mg/kg; ED50 (Mus musculus [31]): > 50 mg/kg; ED50 (Mus musculus [32]): 7.8 mg/kg; ED50 (Mus musculus [33]): < 1.5 mg/kg; MIC (Mus musculus [34]): > 40 µg/mL; ED50 (Mus musculus [35]): 4 mg/kg
CC(=O)NC[C@H]1CN(c2ccc(N3CCN(C(=O)CO)CC3)c(F)c2)C(=O)O1 [EPEREZOLID] | 0.72 | 0.3 µg/mL (≈ 0.761 µM) | 8.7 mg/kg | 1.2 µg/mL (≈ 3.04 µM) | 0.51 | 2.8 mg/kg | 1.2 µg/mL (≈ 3.04 µM) | 0.43 | 1.2 µg/mL (≈ 3.04 µM) | 0.6 µg/mL (≈ 1.52 µM) | 6.4 mg/kg | 1.2 µg/mL (≈ 3.04 µM) | 0.6 µg/mL (≈ 1.52 µM) | 1.2 µg/mL (≈ 3.04 µM) | 1.5 mg/kg | 0.39 | 1.2 µg/mL (≈ 3.04 µM) | 0.6 µg/mL (≈ 1.52 µM) | > 50 mg/kg | 0.52 | MIC (Mus musculus [36]): 0.6 µg/mL (≈ 1.52 µM); ED50 (Mus musculus [37]): 22.8 mg/kg; MIC (Mus musculus [38]): 0.6 µg/mL (≈ 1.52 µM); MIC (Mus musculus [39]): 0.6 µg/mL (≈ 1.52 µM); GM (Staphylococcus sp. [40]): 0.73; MIC (Mus musculus [41]): 1.2 µg/mL (≈ 3.04 µM); GM (Staphylococcus sp. [42]): 0.71; MIC (Mus musculus [43]): 0.3 µg/mL (≈ 0.761 µM); MIC (Mus musculus [44]): < 0.15 µg/mL; GM (Staphylococcus sp. [45]): 0.72; MIC90 (Staphylococcus sp. [28]): 1.2 µg/mL (≈ 3.04 µM); GM (pneumococci): 0.25; GM (Staphylococcus sp. [46]): 0.74; ED50 (Mus musculus [30]): 3 mg/kg; MIC (Mus musculus [47]): 1.2 µg/mL (≈ 3.04 µM); MIC (Mus musculus [48]): 0.3 µg/mL (≈ 0.761 µM); ED50 (Mus musculus [31]): 27.2 mg/kg; ED50 (Mus musculus [32]): 20 mg/kg; ED50 (Mus musculus [35]): 5 mg/kg
